ChEMBL document CHEMBL1143109, “Discovery of novel orally active ureido NPY Y5 receptor antagonists” (Bioorg Med Chem Lett, 2008)
Calls of active or inactive are those of the source. No cut-off for these calls is given here.

Assays:
[1] = Inhibition of chloride channel at 10 uM
Summary of the method: (§1)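 Counterscreen panel of 60 receptors, enzymes and ion channels; inhibition of binding measured at 10 µM.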

[2] = biological target: T1, Neuropeptide Y receptor type 5 (Rattus norvegicus) (UniProt Q63634); test: Antagonist activity at rat NPY Y5 receptor expressed in HEK293 cells assessed as inhibition of forskolin-stimulated cAMP production; type: functional, cell-based
T1 sequence (whole entry): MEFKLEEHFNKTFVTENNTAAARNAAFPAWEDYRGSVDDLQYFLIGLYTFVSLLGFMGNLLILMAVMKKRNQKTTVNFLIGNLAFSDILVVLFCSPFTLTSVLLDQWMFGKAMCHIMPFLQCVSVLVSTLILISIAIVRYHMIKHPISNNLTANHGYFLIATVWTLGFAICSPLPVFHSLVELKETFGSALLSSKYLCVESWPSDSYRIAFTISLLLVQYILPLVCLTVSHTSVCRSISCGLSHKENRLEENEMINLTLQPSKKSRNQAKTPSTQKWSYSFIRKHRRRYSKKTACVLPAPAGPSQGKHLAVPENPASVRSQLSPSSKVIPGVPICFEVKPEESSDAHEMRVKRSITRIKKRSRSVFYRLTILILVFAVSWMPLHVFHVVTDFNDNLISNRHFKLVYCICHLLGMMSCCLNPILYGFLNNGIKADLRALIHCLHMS
Summary of the method: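 HEK293 cells expressing rat NPY Y5 receptor. Functional antagonism measured as the ability to overcome NPY inhibition of forskolin-stimulated cAMP production; reported as Kb.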

Rattus norvegicus = species: Rattus norvegicus; test: Antagonism of galanin-induced food intake in rat; type: functional, organism-based
[3] = biological target: T2, Neuropeptide Y receptor type 1 (Homo sapiens, UniProt P25929); test: Binding affinity to human NPY Y1 receptor
T2 sequence (P25929 whole entry): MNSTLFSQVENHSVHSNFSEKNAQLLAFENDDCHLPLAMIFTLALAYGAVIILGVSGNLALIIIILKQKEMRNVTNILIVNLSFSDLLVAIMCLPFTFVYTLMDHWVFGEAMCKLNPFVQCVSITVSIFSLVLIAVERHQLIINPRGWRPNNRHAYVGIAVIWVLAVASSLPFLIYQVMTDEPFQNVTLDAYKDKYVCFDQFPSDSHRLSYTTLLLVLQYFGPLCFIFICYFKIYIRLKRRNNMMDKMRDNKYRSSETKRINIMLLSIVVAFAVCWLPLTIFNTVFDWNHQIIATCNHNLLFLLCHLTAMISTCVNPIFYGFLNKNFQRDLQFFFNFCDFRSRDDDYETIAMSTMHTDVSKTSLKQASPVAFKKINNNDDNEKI

[4] = biological target: 5-hydroxytryptamine receptor 7 (Homo sapiens) (UniProt P34969); test: Inhibition of 5HT7 receptor at 10 uM; summary of the method: as §1
[5] = biological target: Sodium-dependent dopamine transporter (Homo sapiens) (UniProt Q01959); test: Inhibition of dopamine transporter at 10 uM; summary of the method: as §1
[6] = biological target: Sodium-dependent serotonin transporter (Homo sapiens) (UniProt P31645); test: Inhibition of serotonin transporter at 10 uM; summary of the method: as §1
[7] = Inhibition of sodium channel at 10 uM; summary of the method: as §1

Sequence of Sodium-dependent dopamine transporter (Homo sapiens) (Q01959 whole entry): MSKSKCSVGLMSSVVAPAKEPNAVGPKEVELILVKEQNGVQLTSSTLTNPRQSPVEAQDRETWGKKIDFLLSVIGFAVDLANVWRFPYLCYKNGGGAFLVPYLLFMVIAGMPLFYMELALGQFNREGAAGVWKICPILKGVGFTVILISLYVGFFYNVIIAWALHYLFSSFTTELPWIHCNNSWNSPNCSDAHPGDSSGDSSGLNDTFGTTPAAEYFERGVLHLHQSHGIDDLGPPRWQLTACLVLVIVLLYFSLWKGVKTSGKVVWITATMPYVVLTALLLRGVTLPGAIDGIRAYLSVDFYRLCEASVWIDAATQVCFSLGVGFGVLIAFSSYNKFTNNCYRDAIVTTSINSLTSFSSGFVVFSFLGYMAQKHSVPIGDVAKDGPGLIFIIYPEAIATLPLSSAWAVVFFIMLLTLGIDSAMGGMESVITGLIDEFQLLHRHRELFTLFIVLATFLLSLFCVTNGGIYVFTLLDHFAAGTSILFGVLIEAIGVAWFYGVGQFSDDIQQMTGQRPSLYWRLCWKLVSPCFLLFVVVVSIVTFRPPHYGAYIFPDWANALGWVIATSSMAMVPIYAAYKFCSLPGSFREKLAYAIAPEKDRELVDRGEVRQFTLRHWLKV
Sequence of 5-hydroxytryptamine receptor 7 (Homo sapiens) (P34969 whole entry): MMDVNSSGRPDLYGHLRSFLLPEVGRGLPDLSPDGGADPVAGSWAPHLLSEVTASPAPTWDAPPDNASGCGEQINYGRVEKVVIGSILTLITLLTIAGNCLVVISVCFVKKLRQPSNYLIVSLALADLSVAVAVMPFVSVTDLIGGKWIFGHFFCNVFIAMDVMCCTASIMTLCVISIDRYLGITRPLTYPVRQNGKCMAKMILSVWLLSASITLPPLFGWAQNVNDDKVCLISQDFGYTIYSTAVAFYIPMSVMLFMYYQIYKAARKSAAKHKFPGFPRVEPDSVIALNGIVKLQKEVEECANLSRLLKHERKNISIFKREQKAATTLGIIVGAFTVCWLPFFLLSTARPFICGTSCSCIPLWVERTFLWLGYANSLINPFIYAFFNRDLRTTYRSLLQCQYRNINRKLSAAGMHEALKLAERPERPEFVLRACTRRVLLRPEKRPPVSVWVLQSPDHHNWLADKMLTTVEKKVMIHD
Sequence of Sodium-dependent serotonin transporter (Homo sapiens) (P31645 whole entry, looked up): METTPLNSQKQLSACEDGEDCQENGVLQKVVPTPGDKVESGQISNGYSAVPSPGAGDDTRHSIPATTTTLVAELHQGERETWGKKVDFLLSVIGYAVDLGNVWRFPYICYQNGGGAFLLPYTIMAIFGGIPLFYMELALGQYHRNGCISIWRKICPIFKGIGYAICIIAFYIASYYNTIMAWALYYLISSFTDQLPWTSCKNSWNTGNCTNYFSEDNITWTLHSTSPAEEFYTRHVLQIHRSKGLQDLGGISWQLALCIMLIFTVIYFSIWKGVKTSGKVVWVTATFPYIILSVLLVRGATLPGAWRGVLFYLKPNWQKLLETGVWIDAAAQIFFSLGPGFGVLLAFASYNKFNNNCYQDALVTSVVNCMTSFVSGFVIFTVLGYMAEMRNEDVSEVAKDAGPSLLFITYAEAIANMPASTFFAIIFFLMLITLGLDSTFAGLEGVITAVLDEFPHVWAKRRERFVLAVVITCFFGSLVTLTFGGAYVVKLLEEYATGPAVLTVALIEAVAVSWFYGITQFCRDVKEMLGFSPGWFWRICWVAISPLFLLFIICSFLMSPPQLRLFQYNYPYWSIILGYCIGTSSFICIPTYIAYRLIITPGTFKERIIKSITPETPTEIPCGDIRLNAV

inhibition [1]: < 25%
Kb [2]: 2.7 nM
Ki [3]: > 10000 nM
inhibition [4]: < 10%
inhibition [5]: < 10%
inhibition [6]: < 10%
inhibition [7]: < 25%
SMILES: CC(=O)N1CCC(N(C)C(=O)N[C@H]2CC[C@H](c3cc(F)cc(F)c3)CC2)CC1
Activity (Rattus norvegicus): inactive
